Values after ≈ are worked out from the molar mass of the structure shown. Active and inactive are the calls of the source. No cut-off for these calls is given here.
Assays:
Mycolicibacterium aurum [1] = test: Inhibition of multidrug resistance efflux pump in Mycobacterium aurum ATCC 23366 assessed as inhibition of ethidium bromide efflux by measuring relative fluorescence units for ethidium bromide accumulation at 1/4 times MIC incubated for 60 mins by fluorimetric assay
Summary of the method: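 Whole-cell efflux assay: early-log cells (OD600 ~0.8) adjusted to OD600 0.4, washed into PBS; 4-6x10^7 bacteria/mL with 0.4% glucose, 0.5 mg/L ethidium bromide substrate and compound at 1/4x MIC. Fluorescence ex 544/em 590 nm at 37 °C every minute for 60 min; accumulation scored 0-4 by relative fluorescence bands. Verapamil positive, PBS negative control.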

[2] = system: Mycolicibacterium smegmatis; test: Antimycobacterial activity against Mycobacterium smegmatis str. MC2 155 ATCC 700084 assessed as inhibition of mycobacterial growth incubated for 24 hrs by MABA method; assay type: functional; conditions: MC2 155 ATCC 700084, 24 h
Mycolicibacterium aurum [3] = test: Antimycobacterial activity against Mycobacterium aurum ATCC 23366 assessed as inhibition of mycobacterial growth incubated for 4 days; assay type: functional
Summary of the method: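 HT-SPOTi agar dilution: two-fold serial dilutions of compound were mixed into Middlebrook 7H10 agar with 0.05% glycerol and 10% OADC, giving a final range of 500–0.5 µg/mL. Each well was spotted with 2x10^3 CFU of early-to-mid-log culture. Plates were incubated at 35 or 37 °C until spots appeared in control wells. Controls were DMSO-only and isoniazid. The MIC was read, in triplicate.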

[4] = system: Mycobacterium tuberculosis; test: Antimycobacterial activity against Mycobacterium tuberculosis mc'2-7000x assessed as inhibition of mycobacterial growth; assay type: functional
[5] = system: Mycobacterium tuberculosis; test: Antimycobacterial activity against Mycobacterium tuberculosis H37Rv ATTC 27294 assessed as inhibition of mycobacterial growth incubated for 7 days; assay type: functional; conditions: H37Rv ATTC 27294, 168 h
Summary of the method: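 MIC by HT-SPOTi on Middlebrook 7H10 agar with 0.05% (v/v) glycerol and 10% (v/v) OADC in 96-well format. Compounds dissolved at 50 mg/mL (stock), two-fold serial dilutions, final 500-0.5 µg/mL. Each well spotted with 2 µL early-to-midlog culture (2x10^3 CFU), incubated at 37 °C until distinct spots in control wells. DMSO-only and isoniazid controls; triplicate.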

[6] = Cytotoxic activity against human THP1 cells assessed as reduction in cell viability incubated for 48 hrs by […] based assay; design: species or system THP-1; conditions: THP1 cells
Summary of the method: (§1)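 RAW264.7 or THP-1 cells were grown in RPMI-1640 with 10% FBS and seeded at 10^5 cells/mL. Compound was two-fold serially diluted from a 50 mg/mL stock, with a solvent-control row. Plates were held 48 h at 37 °C in 5% CO2. Wells were washed twice with PBS, with centrifugation between washes for THP-1, then given fresh RPMI plus 0.01% […]. After overnight incubation, fluorescence was read at 560/590 nm and GIC50 derived.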

[7] = Cytotoxic activity against mouse RAW264.7 cells assessed as reduction in cell viability incubated for 48 hrs by […] based assay; summary of the method: as §1
[8] = Selectivity index, ratio of GIC50 for cytotoxicity against mouse RAW264.7 cells to MIC for Mycobacterium tuberculosis H37Rv ATTC 27294; assay type: toxicity, cell-based; conditions: read-out: Selectivity Index
Summary of the method: (§2)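 SI = GIC50 / H37Rv MIC (agar spot assay). GIC50 from cells in RPMI-1640 + 10% FBS, 37 °C, 5% CO2; 10^5 cells/mL added to two-fold compound dilutions from 50 mg/mL stock, solvent control row. 48 h exposure, washes (THP-1 centrifuged), fresh medium plus 0.01% […], overnight; fluorescence ex 560/em 590 nm.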

[9] = Selectivity index, ratio of GIC50 for cytotoxicity against human THP1 cells to MIC for Mycobacterium tuberculosis H37Rv ATTC 27294; assay type: toxicity, cell-based, THP-1; conditions: read-out: Selectivity Index; summary of the method: as §2

Row | Structure (SMILES) | Activity (Mycolicibacterium aurum [1]) | MIC [2] | MIC (Mycolicibacterium aurum [3]; ATCC 23366, 96 h) | MIC [4] | MIC [5] | GI50 at 48 h [6] | GI50 at 48 h [7] | selectivity ratio [8] | selectivity ratio [9] | MIC (Mycolicibacterium aurum [3])
1 | Cc1cc(CNCc2ccc(Cl)cc2)c(C)n1-c1ccc(Cl)cc1 | 2 RFU | 4 µg/mL (≈ 11.1 µM) | 1.9 µg/mL (≈ 5.29 µM) | 2 µg/mL (≈ 5.57 µM) | 16 µg/mL (≈ 44.5 µM) | 18 µg/mL (≈ 50.1 µM) | 0.1 µg/mL (≈ 0.278 µM) | 0.006 | 1.1 | 
2 | Cc1cccc(-n2c(C)cc(CN3CCN(C4C5CC6CC(C5)CC4C6)CC3)c2C)c1 (centres undefined) | 2 RFU | 64 µg/mL (≈ 153 µM) | 500 µg/mL (≈ 1200 µM) | 32 µg/mL (≈ 76.6 µM) | 16 µg/mL (≈ 38.3 µM) | 37 µg/mL (≈ 88.6 µM) | 22 µg/mL (≈ 52.7 µM) | 1.4 | 2.3 | 
3 | Cc1cc(CN2CCN(C3C[C@@H]4CC[C@H]3C4)CC2)c(C)n1-c1ccc(Cl)cc1 (mixture of isomers) | 1 RFU | 27 µg/mL | 16 µg/mL | 2 µg/mL | 1.9 µg/mL | 16 µg/mL | 5.6 µg/mL | 2.9 | 8.4 | 
4 | Cc1cc(CNCCc2ccccc2)c(C)n1-c1ccc(Cl)cc1 | 2 RFU | 32 µg/mL (≈ 94.4 µM) | 16 µg/mL (≈ 47.2 µM) | 4 µg/mL (≈ 11.8 µM) | 1 µg/mL (≈ 2.95 µM) | 7.3 µg/mL (≈ 21.5 µM) | 9.9 µg/mL (≈ 29.2 µM) | 10 | 7.3 | 
5 | Cc1cc(CNCc2ccccc2)c(C)n1-c1ccc(Cl)cc1 | 2 RFU | 4 µg/mL (≈ 12.3 µM) | 1.9 µg/mL (≈ 5.85 µM) | 0.5 µg/mL (≈ 1.54 µM) | 0.5 µg/mL (≈ 1.54 µM) | 7.2 µg/mL (≈ 22.2 µM) | 5.5 µg/mL (≈ 16.9 µM) | 11 | 14 | 
6 | Cc1c(CN2CCN(c3ccccc3)CC2)c(CN2CCN(c3ccccc3)CC2)c(C)n1-c1ccc(Cl)cc1 | 2 RFU | > 64 µg/mL | 250 µg/mL (≈ 451 µM) | > 64 µg/mL | 31 µg/mL (≈ 55.9 µM) | 113 µg/mL (≈ 204 µM) | 500 µg/mL (≈ 902 µM) | 16 | 3.6 | 
7 | Cc1c(CN2CCN(C)CC2)cc(-c2ccc(Cl)cc2)n1-c1ccc(Cl)cc1 | 2 RFU | 25 µg/mL (≈ 60.3 µM) | 16 µg/mL (≈ 38.6 µM) | 8 µg/mL (≈ 19.3 µM) | 1 µg/mL (≈ 2.41 µM) | 3.23 µg/mL (≈ 7.8 µM) | 19 µg/mL (≈ 45.9 µM) | 19 | 3.23 | 
8 | Cc1cc(CN2CCN(C3C4CC5CC(C4)CC3C5)CC2)c(C)n1-c1ccc(C(C)C)cc1 (centres undefined) | 3 RFU | 21 µg/mL (≈ 47.1 µM) | 500 µg/mL (≈ 1120 µM) | 3.3 µg/mL (≈ 7.4 µM) | 16 µg/mL (≈ 35.9 µM) | 72 µg/mL (≈ 162 µM) | 92 µg/mL (≈ 206 µM) | 5.7 | 4.5 | 
9 | Cc1cc(CN2CCN(C3C4CC5CC(C4)CC3C5)CC2)c(C)n1-c1ccccc1F (centres undefined) | 1 RFU | 13 µg/mL (≈ 30.8 µM) | 250 µg/mL (≈ 593 µM) | 1 µg/mL (≈ 2.37 µM) | 3.9 µg/mL (≈ 9.25 µM) | 26 µg/mL (≈ 61.7 µM) | 11 µg/mL (≈ 26.1 µM) | 2.8 | 6.7 | 
10 | Cc1c(CNCc2ccccc2)cc(-c2ccc(Cl)cc2)n1-c1ccc(Cl)cc1 | 1 RFU | 8 µg/mL (≈ 19 µM) | 1 µg/mL (≈ 2.37 µM) | 16 µg/mL (≈ 38 µM) |  | 99 µg/mL (≈ 235 µM) |  |  | 6.1 | 
11 | Cc1cc(CNC2C3CC4CC(C3)CC2C4)c(C)n1-c1ccc(Cl)cc1 (centres undefined) | 1 RFU | 16 µg/mL (≈ 43.4 µM) | 62 µg/mL (≈ 168 µM) | 1 µg/mL (≈ 2.71 µM) | 1.9 µg/mL (≈ 5.15 µM) | 15 µg/mL (≈ 40.7 µM) | 19 µg/mL (≈ 51.5 µM) | 10 | 7.8 | 
12 | Cc1c(CN2CCN(c3ccccc3)CC2)cc(-c2ccc(Cl)cc2)n1-c1ccc(Cl)cc1 | 2 RFU | > 64 µg/mL |  | 1 µg/mL (≈ 2.1 µM) | 1.9 µg/mL (≈ 3.99 µM) | 294 µg/mL (≈ 617 µM) | 175 µg/mL (≈ 367 µM) | 92 | 155 | inactive
13 | Cc1cc(CN2CCN(C3CCCCC3)CC2)c(C)n1-c1ccc(Cl)cc1 | 4 RFU | 27 µg/mL (≈ 70 µM) | 31 µg/mL (≈ 80.3 µM) | 8 µg/mL (≈ 20.7 µM) | 3.9 µg/mL (≈ 10.1 µM) | 16 µg/mL (≈ 41.5 µM) | 5.5 µg/mL (≈ 14.2 µM) | 1.4 | 4.1 | 
14 | Cc1cc(CN2CCN(C34CC5CC(CC(C5)C3)C4)CC2)c(C)n1-c1ccc(Cl)cc1 | 4 RFU | 8 µg/mL (≈ 18.3 µM) | 16 µg/mL (≈ 36.5 µM) | 8 µg/mL (≈ 18.3 µM) | 16 µg/mL (≈ 36.5 µM) | 16 µg/mL (≈ 36.5 µM) | 0.1 µg/mL (≈ 0.228 µM) | 0.006 | 1 | 
15 | Cc1c(CN2CCN(C34CC5CC(CC(C5)C3)C4)CC2)cc(-c2ccc(Cl)cc2)n1-c1ccc(Cl)cc1 | 3 RFU | 3.3 µg/mL (≈ 6.17 µM) | 62 µg/mL (≈ 116 µM) | 0.5 µg/mL (≈ 0.935 µM) | 7.8 µg/mL (≈ 14.6 µM) | 35 µg/mL (≈ 65.5 µM) | 23 µg/mL (≈ 43 µM) | 2.9 | 4.5 | 
16 | Cc1c(CN2CCN(C3C4CC5CC(C4)CC3C5)CC2)cc(-c2ccc(Cl)cc2)n1-c1ccc(Cl)cc1 (centres undefined) | 0 RFU | > 64 µg/mL |  | > 64 µg/mL | 62 µg/mL (≈ 116 µM) | 500 µg/mL (≈ 935 µM) | 95 µg/mL (≈ 178 µM) | 1.5 | 8.1 | inactive
17 | Cc1c(CNC2CCCCC2)cc(-c2ccc(Cl)cc2)n1-c1ccc(Cl)cc1 | 2 RFU | 4 µg/mL (≈ 9.68 µM) | 1 µg/mL (≈ 2.42 µM) | 8 µg/mL (≈ 19.4 µM) |  | 3.9 µg/mL (≈ 9.43 µM) |  |  | 0.5 | 
18 | Cc1cc(CNCc2ccc(F)cc2)c(C)n1-c1ccc(Cl)cc1 | 1 RFU | 2 µg/mL (≈ 5.83 µM) | 1.9 µg/mL (≈ 5.54 µM) | 0.7 µg/mL (≈ 2.04 µM) | > 125 µg/mL | 8.4 µg/mL (≈ 24.5 µM) | 26 µg/mL (≈ 75.8 µM) |  |  | 
19 | Cc1c(CN2CCN(C3CC4CCC3C4)CC2)cc(-c2ccc(Cl)cc2)n1-c1ccc(Cl)cc1 (mixture of isomers) |  | 64 µg/mL | 250 µg/mL | 64 µg/mL |  | 429 µg/mL |  |  | 6.7 | 

Source: ChEMBL document CHEMBL3797154, “Design and Synthesis of 1-((1,5-Bis(4-chlorophenyl)-2-methyl-1H-pyrrol-3-yl)methyl)-4-methylpiperazine (BM212) and N-Adamantan-2-yl-N'-((E)-3,7-dimethylocta-2,6-dienyl)ethane-1,2-diamine (SQ109) Pyrrole Hybrid Derivatives: Discovery of Potent Antitubercular Agents Effective against …” (J Med Chem, 2016)
